From ChEMBL document CHEMBL2029237, “Melanin-concentrating hormone receptor 1 antagonists. Synthesis and structure-activity relationships of novel 3-(aminomethyl)quinolines” (J Med Chem, 2012)

Tests used:
[1] = molecular target: T1, Melanin-concentrating hormone receptor 1 (Homo sapiens, UniProt Q99705); assay: Displacement of [125I]MCH from human MCHR1 expressed in CHO cells after 1 hr by scintillation counting; format: cell-based
Summary of the method: (§1)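 CHO cell membranes stably expressing human or rat MCHR1 incubated 1 h at room temperature with [125I]MCH(4−19) and compound at various concentrations. Filtration through GF/C glass filters, bound radioactivity counted by scintillation. IC50 from one experiment in duplicate.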

[2] = molecular target: T1, Melanin-concentrating hormone receptor 1; assay: Antagonist activity at human MCHR1 expressed in CHO cells assessed as inhibition of MCH-induced [3H]arachidonic acid release […] by liquid scintillation counting; format: functional, cell-based; details: in the assay text read “45 mins” for “16 hrs”
Summary of the method: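 Human MCHR1-CHO cells seeded at 50 000/well, cultured 1 day, then loaded with [3H]arachidonic acid (0.2 μCi/well) for 16 h. Washed with DMEM containing 20 mM HEPES pH 7.4 and 0.2% BSA. Compound preincubated 30 min at 37 °C, MCH added, 45 min incubation, medium radioactivity by liquid scintillation.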

[3] = molecular target: T2, 5-hydroxytryptamine receptor 2C (Homo sapiens, UniProt P28335); assay: Displacement of [3H]mesulergine from human 5HT2C receptor expressed in CHO cells after 1 hr by scintillation counting; format: cell-based
T2 sequence (P28335 whole entry): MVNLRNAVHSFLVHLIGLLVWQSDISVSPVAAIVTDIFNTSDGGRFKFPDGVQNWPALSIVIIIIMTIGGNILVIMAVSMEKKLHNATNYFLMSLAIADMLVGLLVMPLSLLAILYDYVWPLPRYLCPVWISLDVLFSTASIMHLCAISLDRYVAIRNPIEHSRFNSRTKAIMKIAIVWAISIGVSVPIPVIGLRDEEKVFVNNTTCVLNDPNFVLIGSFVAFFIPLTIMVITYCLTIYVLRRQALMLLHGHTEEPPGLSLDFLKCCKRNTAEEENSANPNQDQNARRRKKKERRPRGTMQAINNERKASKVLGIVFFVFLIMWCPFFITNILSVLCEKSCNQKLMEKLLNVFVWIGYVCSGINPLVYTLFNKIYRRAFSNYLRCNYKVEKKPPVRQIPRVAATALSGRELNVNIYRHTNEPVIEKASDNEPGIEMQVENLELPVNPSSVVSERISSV
Summary of the method: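 Membranes from CHO cells stably expressing human 5-HT2c incubated 1 h at room temperature with [3H]mesulergine and compound at various concentrations. Terminated by GF/C filtration, filter radioactivity counted by scintillation. IC50 from one experiment in duplicate.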

[4] = Bioavailability in Fischer 344 rat; format: ADME, organism-based; details: in vivo
[5] = Total clearance in Fischer 344 rat at 0.3 mg/kg, iv; format: ADME, organism-based; design: dose 0.3 mg/kg, route intravenous; details: in vivo
[6] = Volume of distribution at the steady state in Fischer 344 rat at 0.3 mg/kg, iv; format: ADME, organism-based; design: dose 0.3 mg/kg, route intravenous; details: in vivo, read-out: Vdss
[7] = Half life in Fischer 344 rat at 0.3 mg/kg, iv; format: ADME, organism-based; design: dose 0.3 mg/kg, route intravenous; details: in vivo
[8] = Cmax in Fischer 344 rat at 1 mg/kg, po; format: ADME, organism-based; design: dose 1 mg/kg, route oral; details: in vivo
[9] = Tmax in Fischer 344 rat at 1 mg/kg, po; format: ADME, organism-based; design: dose 1 mg/kg, route oral; details: in vivo
[10] = AUC in Fischer 344 rat at 1 mg/kg, po; format: ADME, organism-based; design: dose 1 mg/kg, route oral; details: plasma
[11] = molecular target: Melanin-concentrating hormone receptor 1 (Rattus norvegicus, UniProt P97639); assay: Displacement of [125I]MCH from rat MCHR1 expressed in CHO cells after 1 hr by scintillation counting; format: cell-based; summary of the method: as §1
Melanin-concentrating hormone receptor 1 (Rattus norvegicus, UniProt P97639), sequence (P97639 whole entry): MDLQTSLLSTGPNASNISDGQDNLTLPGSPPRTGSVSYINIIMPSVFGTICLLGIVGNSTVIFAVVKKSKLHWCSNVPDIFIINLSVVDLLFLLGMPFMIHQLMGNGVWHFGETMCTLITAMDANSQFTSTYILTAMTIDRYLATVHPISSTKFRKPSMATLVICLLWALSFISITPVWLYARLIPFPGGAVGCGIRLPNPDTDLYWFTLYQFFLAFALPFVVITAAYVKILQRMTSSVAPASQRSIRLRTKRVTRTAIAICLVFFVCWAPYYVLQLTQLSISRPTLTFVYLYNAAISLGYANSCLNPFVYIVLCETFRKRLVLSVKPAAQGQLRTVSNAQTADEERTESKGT

[12] = test system: Rattus norvegicus; assay: Antiobesity activity in high-fat diet fed Fischer 344 rat DIO model assessed as inhibition of food intake at 1 mg/kg, po after 6 hrs; format: functional; details: Fischer 344, 6 h
Summary of the method: (§2)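 Male F344/Jcl rats, 52 weeks old, fed high-fat diet from 5 weeks of age, housed singly and acclimated to oral water dosing; grouped by overnight food intake and body weight. Single oral dose at 15:00 as 0.5% methylcellulose suspension, 2 mL/kg, six rats per group; vehicle controls. Cumulative food intake at 6 and 17 h; percent inhibition versus control, mean ± SD.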

[13] = test system: Rattus norvegicus; assay: Antiobesity activity in high-fat diet fed Fischer 344 rat DIO model assessed as inhibition of food intake at 1 mg/kg, po after 17 hrs; format: functional; details: Fischer 344, 17 h; summary of the method: as §2
[14] = test system: Rattus norvegicus; assay: Antiobesity activity in high-fat diet fed Fischer 344 rat DIO model assessed as inhibition of food intake at 3 mg/kg, po after 6 hrs; format: functional; details: Fischer 344, 6 h
Summary of the method: (§3)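 Male 52-week-old F344/Jcl rats on high-fat diet from 5 weeks of age, housed singly, grouped by overnight food intake and body weight. Oral dosing at 15:00 in 0.5% methylcellulose suspension, 2 mL/kg, against vehicle controls; six rats per group.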

[15] = test system: Rattus norvegicus; assay: Antiobesity activity in high-fat diet fed Fischer 344 rat DIO model assessed as inhibition of food intake at 3 mg/kg, po after 17 hrs; format: functional; details: Fischer 344, 17 h; summary of the method: as §3
[16] = test system: Rattus norvegicus; assay: Antiobesity activity in high-fat diet fed Fischer 344 rat DIO model assessed as inhibition of food intake at 10 mg/kg, po after 6 hrs; format: functional; details: Fischer 344, 6 h; summary of the method: as §3
[17] = test system: Rattus norvegicus; assay: Antiobesity activity in high-fat diet fed Fischer 344 rat DIO model assessed as inhibition of food intake at 10 mg/kg, po after 17 hrs; format: functional; details: Fischer 344, 17 h; summary of the method: as §3
[18] = test system: Rattus norvegicus; assay: Antiobesity activity in po dosed high-fat diet fed Fischer 344 rat DIO model assessed as inhibition of food intake after 17 hrs; format: functional, organism-based; summary of the method: as §3
[19] = Cmax in Fischer 344 rat brain at 1 mg/kg, po; format: ADME, organism-based; design: dose 1 mg/kg, route oral
[20] = Tmax in Fischer 344 rat brain at 1 mg/kg, po; format: ADME, organism-based; design: dose 1 mg/kg, route oral
[21] = test system: Brain; assay: AUC in Fischer 344 rat brain at 1 mg/kg, po; format: ADME, organism-based; design: dose 1 mg/kg, route oral; details: in vivo
[22] = test system: Mus musculus; assay: Antiobesity activity in high-fat diet given wild type mouse assessed as inhibition of food intake at 3 mg/kg, po qd for 2 days; format: functional; details: 48 h
Summary of the method: (§4)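 Male MCHR1-deficient mice and wild-type littermates, 34 weeks old, on high-fat diet from 5 weeks of age, housed singly. Grouped by food intake days −5 to −1 and day −1 body weight. Oral dosing at 16:00 on days 0 and 1 in 0.5% methylcellulose suspension, 10 mL/kg, against vehicle controls; six mice per group.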

[23] = test system: Mus musculus; assay: Antiobesity activity in high-fat diet given wild type mouse assessed as inhibition of food intake at 10 mg/kg, po qd for 2 days; format: functional; details: 48 h; summary of the method: as §4
[24] = test system: Mus musculus; assay: Antiobesity activity in MCHR1-deficient mouse assessed as inhibition of food intake at 3 mg/kg, po qd for 2 days; format: functional; details: 48 h; summary of the method: as §4
[25] = test system: Mus musculus; assay: Antiobesity activity in MCHR1-deficient mouse assessed as inhibition of food intake at 10 mg/kg, po qd for 2 days; format: functional; details: 48 h; summary of the method: as §4
[26] = Solubility of the compound in JP2 solution at 10 mM; format: physicochemical
Summary of the method: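 The 10 mM DMSO solution of compound was added to JP2 until opalescence appeared.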

T1 sequence (Q99705 whole entry): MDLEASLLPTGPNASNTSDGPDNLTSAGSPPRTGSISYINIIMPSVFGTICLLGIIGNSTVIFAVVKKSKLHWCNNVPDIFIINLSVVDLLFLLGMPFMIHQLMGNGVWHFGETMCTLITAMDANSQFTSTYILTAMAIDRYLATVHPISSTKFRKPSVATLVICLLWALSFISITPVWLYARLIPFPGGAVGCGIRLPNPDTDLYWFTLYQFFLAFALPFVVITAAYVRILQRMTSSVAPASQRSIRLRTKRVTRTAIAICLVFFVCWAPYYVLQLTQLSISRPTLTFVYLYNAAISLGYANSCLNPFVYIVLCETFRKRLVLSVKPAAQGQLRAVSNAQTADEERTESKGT

## Cc1ccc(-c2ccc(C(=O)Nc3ccc4cc(CN5CCCC5)cnc4c3C)cc2)cc1
[1]
  IC50: 1 nM
[2]
  IC50: 11 nM
[3]
  IC50: 540 nM

## CCc1c(NC(=O)c2ccc(-c3ccc(F)cc3)cc2)ccc2cc(CN3CCCC3)cnc12
[1]
  IC50: 100 nM
[3]
  IC50: > 1000 nM

## O=C(Nc1cc2ncc(CN3CCCC3)cc2cc1Cl)c1ccc(-c2ccc(F)cc2)cc1
[1]
  IC50: 1.4 nM
[2]
  IC50: 12 nM
[3]
  IC50: 240 nM

## COc1ccc(-c2ccc(C(=O)Nc3ccc4cc(CN5CCCC5)cnc4c3)cc2)cc1
[1]
  IC50: 3.7 nM
[3]
  IC50: > 1000 nM

## Cc1cc2cc(CN3CCCC3)cnc2cc1NC(=O)c1ccc(-c2ccc(F)cc2)cc1
[1]
  IC50: 1.3 nM
[2]
  IC50: 10 nM
[3]
  IC50: 7.4 nM

## Cc1c(NC(=O)c2ccc(-c3ccc(F)cc3)cc2)ccc2cc(CN3CCCC3)cnc12
[1]
  IC50: 0.54 nM
[2]
  IC50: 2.8 nM
[3]
  IC50: > 1000 nM
[4]
  bioavailability: 39%
[5]
  clearance: 40 mL/min/kg
[6]
  Vd: 20 L/kg
[7]
  half-life: 462 min
[8]
  Cmax: 9 ng/mL
[9]
  Tmax: 4 h
[10]
  AUC: 160 ng·h/mL
[11]
  IC50: 1.7 nM
[12]
  inhibition in vivo at 1 mg/kg: 18.8%
[13]
  inhibition in vivo at 1 mg/kg: 15.5%
[14]
  inhibition in vivo at 3 mg/kg: 36.7%
[15]
  inhibition in vivo at 3 mg/kg: 28.9%
[16]
  inhibition in vivo at 10 mg/kg: 55.7%
[17]
  inhibition in vivo at 10 mg/kg: 45.8%
[18]
  inhibition: Dose-dependent effect
[19]
  Cmax: 610 ng/g
[20]
  Tmax: 8 h
[21]
  AUC: 9343 ng·h/g
[22]
  inhibition in vivo at 3 mg/kg: 10.2%
[23]
  inhibition in vivo at 10 mg/kg: 13.2%
[24]
  inhibition in vivo at 3 mg/kg: 4.1%
[25]
  inhibition in vivo at 10 mg/kg: 5.7%

## O=C(Nc1ccc2nc(CN3CCCC3)ccc2c1)c1ccc(-c2ccc(F)cc2)cc1
[1]
  IC50: 2.7 nM
[2]
  IC50: 40 nM
[3]
  IC50: 36 nM

## Cc1ccc(-c2ccc(C(=O)Nc3ccc4cc(CN5CCCC5)cnc4c3)cn2)cc1
[1]
  IC50: 18 nM
[3]
  IC50: 570 nM

## COc1ccc(-c2ccc(C(=O)Nc3ccc4cc(CN5CCCC5)cnc4c3)cn2)cc1
[1]
  IC50: 26 nM

## Cc1ccc(C2CCN(C(=O)Nc3ccc4cc(CN5CCCC5)cnc4c3)CC2)cc1
[1]
  IC50: 23 nM

## O=C(Nc1ccc2cc(CN3CCCC3)cnc2c1)c1ccc(-c2ccc(Cl)cc2)nc1
[1]
  IC50: 4.1 nM
[2]
  IC50: 14 nM
[3]
  IC50: 930 nM

## COc1ccc(-c2ccc(C(=O)Nc3ccc4cc(CN5CCCC5)cnc4c3C)cc2)cc1
[1]
  IC50: 0.53 nM
[2]
  IC50: 4.3 nM
[3]
  IC50: > 1000 nM

## O=C(Nc1ccc2cc(CN3CCCC3)cnc2c1)c1ccc(-c2ccccc2)nc1
[1]
  IC50: 73 nM

## COc1ccc(C2CCN(C(=O)Nc3ccc4cc(CN5CCCC5)cnc4c3)CC2)cc1
[1]
  IC50: 48 nM

## O=C(Nc1ccc2cc(CN3CCCC3)cnc2c1F)c1ccc(-c2ccc(F)cc2)cc1
[1]
  IC50: 0.92 nM
[2]
  IC50: 2.3 nM
[3]
  IC50: 78 nM

## O=C(Nc1ccc2c(c1)CCC(CN1CCCC1)=C2)c1ccc(-c2ccc(F)cc2)cc1
[2]
  IC50: 17 nM
[3]
  IC50: 0.53 nM
[26]
  solubility: < 0.03 µg/mL
